Reference: ChEMBL document CHEMBL4613315, “Design of First-in-Class Dual EZH2/HDAC Inhibitor: Biochemical Activity and Biological Evaluation in Cancer Cells” (ACS Med Chem Lett, 2020)

Assays:
[1] = molecular target: Histone deacetylase (Homo sapiens) (UniProt Q13547+O15379+Q9UBN7+Q92769+Q9UQL6+Q8WUI4+Q9BY41+Q96DB2+P56524+Q9UKV0+Q969S8); assay: Inhibition of HDAC in human U937 cells assessed as Ac-H3 level at 50 uM in presence of vorinostat incubated for 96 hrs by Western blot analysis (reference value: 1); format: cell-based; details: U-937
How it was run: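 U937 leukemia cells given EZH2 inhibitor 50 μM together with HDAC inhibitor 0.5 μM; Western blot at 96 and 120 h for H3K27me3 or acetyl-H3, actin as loading control; densitometry normalized to loading control then to DMSO vehicle.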

[2] = molecular target: Histone-lysine N-methyltransferase EZH2 (Homo sapiens, UniProt Q15910); assay: Inhibition of EZH2 in human RH4 cells assessed as H3K27me3 level at 50 uM in presence of vorinostat incubated for 96 hrs by Western blot analysis (reference value: 1); format: cell-based
Sequence of Histone-lysine N-methyltransferase EZH2 (Q15910 whole entry, looked up): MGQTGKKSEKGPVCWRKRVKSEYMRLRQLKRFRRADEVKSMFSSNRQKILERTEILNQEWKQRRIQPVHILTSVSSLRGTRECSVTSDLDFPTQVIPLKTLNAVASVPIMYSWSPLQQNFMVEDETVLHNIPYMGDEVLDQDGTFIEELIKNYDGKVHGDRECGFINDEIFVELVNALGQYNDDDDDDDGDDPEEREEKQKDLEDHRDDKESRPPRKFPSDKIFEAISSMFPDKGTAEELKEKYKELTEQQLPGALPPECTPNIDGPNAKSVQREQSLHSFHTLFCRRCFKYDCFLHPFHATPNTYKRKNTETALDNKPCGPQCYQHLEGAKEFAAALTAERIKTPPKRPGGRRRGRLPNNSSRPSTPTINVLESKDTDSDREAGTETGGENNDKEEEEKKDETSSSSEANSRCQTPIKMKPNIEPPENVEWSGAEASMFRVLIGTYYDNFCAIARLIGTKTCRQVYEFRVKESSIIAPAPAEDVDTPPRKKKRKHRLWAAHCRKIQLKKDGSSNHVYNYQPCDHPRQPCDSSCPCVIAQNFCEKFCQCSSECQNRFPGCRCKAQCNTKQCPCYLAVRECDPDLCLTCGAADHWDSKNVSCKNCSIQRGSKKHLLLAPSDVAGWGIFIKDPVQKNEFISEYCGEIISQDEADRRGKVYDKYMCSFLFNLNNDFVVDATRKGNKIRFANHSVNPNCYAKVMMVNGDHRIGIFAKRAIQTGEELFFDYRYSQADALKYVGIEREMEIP
How it was run: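 RH4 cells co-treated with EZH2 inhibitor at 50 μM plus HDAC inhibitor at 0.15 μM; Western blot after 72 or 96 h for H3K27me3 or acetyl-tubulin, vinculin loading control; densitometry normalized to loading control then DMSO vehicle.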

[3] = molecular target: Histone deacetylase 1 (Homo sapiens, UniProt Q13547); assay: Inhibition of human recombinant HDAC1 using AMC-K(Ac)GL as substrate by fluorescence based assay
Sequence of Histone deacetylase 1 (Q13547 whole entry): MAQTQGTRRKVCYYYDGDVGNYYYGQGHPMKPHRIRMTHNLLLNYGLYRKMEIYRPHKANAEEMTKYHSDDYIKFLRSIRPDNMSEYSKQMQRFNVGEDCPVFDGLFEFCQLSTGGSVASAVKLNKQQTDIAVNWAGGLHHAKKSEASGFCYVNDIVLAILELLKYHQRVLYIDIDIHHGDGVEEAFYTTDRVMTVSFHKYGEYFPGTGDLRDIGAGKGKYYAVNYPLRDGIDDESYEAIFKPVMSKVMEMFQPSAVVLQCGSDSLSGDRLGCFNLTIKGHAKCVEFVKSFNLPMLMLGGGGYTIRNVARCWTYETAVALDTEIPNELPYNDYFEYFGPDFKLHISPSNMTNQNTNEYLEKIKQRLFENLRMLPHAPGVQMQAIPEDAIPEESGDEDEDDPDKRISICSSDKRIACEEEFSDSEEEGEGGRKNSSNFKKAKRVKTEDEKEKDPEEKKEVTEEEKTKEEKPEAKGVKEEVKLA

[4] = tested on: U-87 MG; assay: Cytotoxicity against human U87 cells assessed as reduction in cell viability incubated for 72 hrs by CellTiter-Glo Luminescent cell viability assay; format: functional, cell-based, U-87MG ATCC
How it was run: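 Antiproliferative IC50 after 72 h of treatment. Values are means of three independent experiments, each measured in triplicate, ± SD.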

[5] = Induction of apoptosis in human RH4 cells assessed as early apoptotic cells at 14 uM incubated for 72 hrs by annexin V-FITC staining based flow cytometry (reference value: 10.8 %); format: functional

fold change (FC) [1]	fold change (FC) [2]	IC50 [3]	Structure (SMILES)	IC50 [4]	Activity [5]
2.1	0.2		Cc1cc(C)c(CNC(=O)c2cc(C)n(-c3ccccc3)c2C)c(=O)[nH]1		
		0.43 µM	Cc1cc(C)c(CNC(=O)c2cc(C)n(-c3cccc(NC(=O)CCCCCCC(=O)NO)c3)c2C)c(=O)[nH]1	20 µM	13.8%
